Series [1] is described as follows: Toxicity in brine shrimp assessed as mortality at […] after 24 hrs by microscopic analysis. As to conditions: artemia salina, in vivo; read-out: Activity. Type of series: organism-based. A digest of the protocol:
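Artemia salina eggs hatched in artificial seawater for 48 h at 28 °C to give nauplii. Compounds dissolved in DMSO, then diluted in artificial seawater to 100, 50 and 10 mg/L and tested in triplicate, with DMSO control wells. 15−25 nauplii per well, covered plate, 28 °C, 24 h. Nonmotile nauplii were scored as dead under the microscope.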

A further series relates to HL-60. Briefly: Cytotoxicity against human HL60 cells after 48 hrs by MTT assay. Type of series: functional, cell-based. The conditions noted are these: HL-60, 48 h. A digest of the protocol:
(§1)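 Cells kept in DMEM or RPMI-1640 with 10% FBS at 37 °C, 5% CO2. Initial density 5 × 10^3 to 1 × 10^4 cells/mL. Adherent cells attached 12 h before dosing; suspension cells seeded just before dosing. Compounds at 40 μM, triplicate, 48 h, cisplatin and paclitaxel as positive controls. MTT then 4 h at 37 °C, SDS lysis, OD 595 nm. IC50 by Reed–Muench method.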
In general terms: Formazan colour is commonly taken as a measure of viable cells.

The subject of another series is SMMC-7721. Briefly: Cytotoxicity against human SMMC7721 cells after 48 hrs by MTT assay. Type of series: functional, cell-based. As to conditions: SMMC-7721, 48 h. Put shortly:
as §1

A further series deals with A549. The series can be described thus: Cytotoxicity against human A549 cells after 48 hrs by MTT assay. Type of series: functional, cell-based. As to conditions: A549, 48 h. A digest of the protocol:
as §1

A further series deals with MCF7. Briefly: Cytotoxicity against human MCF7 cells after 48 hrs by MTT assay. Type of series: functional, cell-based. The conditions noted are these: MCF7, 48 h. A digest of the protocol: as §1
For another series, the system named is SW480. The series can be described thus: Cytotoxicity against human SW480 cells after 48 hrs by MTT assay. Type of series: functional, cell-based. The conditions noted are these: SW480, 48 h. A digest of the protocol:
as §1

As a reminder, the IC50 is the concentration that gives 50% inhibition. A higher IC50 goes with weaker potency in that assay.

As to `CCOC(=O)[C@@H]1C[C@@]23CN(C)C[C@@H](CCC4=C2[C@H]1CC4=O)C31CC[C@](CC)(OC)OC1` (stereo partly specified) [DAPHMACROMINE B], the mortality at 24 h in series [1] is 49.9%. Moreover, the IC50 in the series with HL-60, with SMMC-7721, in the series on A549, in the series on MCF7 and with SW480 was more than 40 µM in each case.
`CC[C@]1(OC)CCC2(CO1)[C@@H]1CCC3=C4[C@H](CC3=O)[C@H](C(=O)OC)C[C@@]42CN(C)C1` (stereo partly specified) [DAPHMACROMINE E]: the mortality at 24 h in series [1] is 70.9%. The IC50 with HL-60, in the series with SMMC-7721, in the series with A549, in the series on MCF7 and in the series with SW480 was more than 40 µM each time.
For the molecule `COC(=O)[C@@H]1C[C@@]23C4=C(CC[C@@H]5CN6C[C@@H](C)[C@@H](C[C@@H](O)[C@@]52CO)[C@]63O)CC[C@@H]41` [DAPHNEZOMINE K], the mortality at 24 h in series [1] was found to be 0%. For the same molecule, the IC50 in the series with HL-60, in the series with SMMC-7721, in the series with A549, in the series with MCF7 and with SW480 was more than 40 µM in each case.
Consider `CC[C@@]1(OC)CCC2(CO1)[C@@H]1CCC3=C4[C@H](CC3=O)[C@H](C(=O)OC)C[C@@]42CN(C)C1` (stereo partly specified) [DAPHMACROMINE F], for which, in series [1], the mortality at 24 h came to 45%. Besides, the IC50 in the series on HL-60, in the series on SMMC-7721, in the series with A549, in the series with MCF7 and in the series on SW480 was more than 40 µM each time.
On to `COC(=O)[C@@H]1C[C@@]23CN(C)C[C@@H](CCC4=C2[C@@H]1CC4=O)C31CC=C(C(C)C)OC1` (stereo partly specified) [DAPHMACROMINE J], for which the mortality at 24 h in series [1] worked out at 55.2%. Further, the IC50 with HL-60, in the series on SMMC-7721, in the series with A549, in the series with MCF7 and with SW480 was more than 40 µM throughout.
On to `COC(=O)[C@@H]1C[C@@]23C4=C(CC[C@@H]5CN6C[C@@H](C)[C@@H](C[C@@H](OC(C)=O)[C@@]52COC(C)=O)[C@]63O)CC[C@@H]41` [YUZURIMINE], for which the mortality at 24 h in series [1] is 70.8%. The IC50 with HL-60, in the series on SMMC-7721, in the series with A549, in the series with MCF7 and with SW480 was more than 40 µM throughout.
`CCO[C@@]1(CC)CCC2(CO1)[C@@H]1CCC3=C4[C@H](CC3=O)[C@H](C(=O)OC)C[C@@]42CN(C)C1` (stereo partly specified) [DAPHMACROMINE C]: in series [1], the mortality at 24 h was 50.9%. Besides, the IC50 with HL-60, in the series on SMMC-7721, in the series with A549, in the series with MCF7 and with SW480 was more than 40 µM in each case.
For `CCO[C@@]1(CC)CCC2(CO1)[C@@H]1CCC3=C4[C@@H](CC3=O)[C@H](C(=O)OC)C[C@@]42CN(C)C1` (stereo partly specified) [DAPHMACROMINE D], the mortality at 24 h in series [1] came out at 53.8%. Further, the IC50 in the series on HL-60, in the series with SMMC-7721, in the series on A549, in the series on MCF7 and with SW480 was more than 40 µM each time.
For the molecule `CCC1=CCC2(CO1)[C@@H]1CCC3=C4[C@H](CC3=O)[C@H](C(=O)OC)C[C@@]42CN(C)C1` (stereo partly specified) [DAPHMACROMINE I], the mortality at 24 h in series [1] is 64.6%. Further, the IC50 in the series with HL-60, in the series with SMMC-7721, in the series on A549, in the series with MCF7 and with SW480 was more than 40 µM each time.
For `COC(=O)[C@@H]1C[C@@]23C4=C(CC[C@@H]5CN6C[C@@H](C)[C@@H](C[C@@H](OC(C)=O)[C@@]52COC(C)=O)C63)CC[C@@H]41` [DEOXYYUZURIMINE], the mortality at 24 h in series [1] is 81.8%. The IC50 with HL-60, in the series on SMMC-7721, in the series on A549, in the series on MCF7 and with SW480 was more than 40 µM throughout.
Regarding `COC(=O)[C@@H]1C[C@@]23C(=O)N4C[C@@H](CCC5=C2[C@@H]1CC5)[C@]3(CO)/C=C\C(=O)[C@H](C)C4`, the mortality at 24 h in series [1] was 38.3%. In addition, the IC50 with HL-60, in the series with SMMC-7721, with A549, with MCF7 and in the series with SW480 was more than 40 µM throughout.
As for `CC[C@]1(OC)CCC2(CO1)[C@@H]1CCC3=C4[C@@H](CC3=O)[C@H](C(=O)OC)C[C@@]42CN(C)C1` (stereo partly specified) [DAPHMACROMINE G], the mortality at 24 h in series [1] stood at 67.7%. Also, the IC50 in the series with HL-60, in the series on SMMC-7721, in the series with A549, in the series on MCF7 and in the series on SW480 was more than 40 µM in each case.
Turning to `CCOC(=O)[C@@H]1C[C@@]23CN(C)C[C@@H](CCC4=C2[C@@H]1CC4=O)C31CC[C@](CC)(OC)OC1` (stereo partly specified) [DAPHMACROMINE A], the mortality at 24 h in series [1] was 41%. The IC50 in the series with HL-60, in the series on SMMC-7721, in the series with A549, in the series with MCF7 and with SW480 was more than 40 µM each time.
Take `COC(=O)[C@@H]1C[C@]23C4=NC[C@@H](C)[C@]45C[C@@H](OC(C)=O)[C@@]2(COC(C)=O)[C@H](CCC2=C3[C@@H]1CC2)[C@H]5O` [DAPHTENIDINE C]: in series [1], the mortality at 24 h came out at 31.8%. In addition, the IC50 in the series with HL-60, with SMMC-7721, in the series with A549, in the series with MCF7 and in the series on SW480 was more than 40 µM in each case.
`COC(=O)[C@@H]1C[C@@]23C4=C(CC[C@@H]5CN6C[C@@H](C)[C@@H](C=C[C@@]52C=O)[C@]63O)CC[C@@H]41` [DAPHHIMALENINE B]: the mortality at 24 h in series [1] worked out at 64.9%. Also, the IC50 with HL-60, with SMMC-7721, in the series with A549, in the series with MCF7 and in the series with SW480 was more than 40 µM throughout.
In the case of `COC(=O)[C@@H]1C[C@@]23C4=C(CC[C@@H]5CN6C[C@H](C)[C@@](O)(C=C[C@@]52C=O)[C@]63O)CC[C@@H]41` [YUZURIMINE C], the mortality at 24 h in series [1] was 80.6%. Further, the IC50 with HL-60, in the series on SMMC-7721, in the series with A549, with MCF7 and with SW480 was more than 40 µM in each case.
`COC(=O)[C@@H]1C[C@@]23CN(C)C[C@@H](CCC4=C2[C@H]1CC4=O)C31CC[C@@](O)(C(C)C)OC1` (stereo partly specified) [DAPHMACROMINE H]: the IC50 in the series on HL-60, with SMMC-7721, with A549, in the series on MCF7 and in the series with SW480 was more than 40 µM in each case.

These data come from ChEMBL document CHEMBL2062455, “Daphmacromines A-J, alkaloids from Daphniphyllum macropodum” (J Nat Prod, 2012).
